# Experimental data: ChEMBL document CHEMBL1828575, “Design, synthesis and antiproliferative activities of biarylolefins based on polyhydroxylated and carbohydrate scaffolds” (Eur J Med Chem, 2011)
# Legend:
# Type in all cases: functional
# [1] = test system: PC-3; assay: Cytotoxicity against human PC3 cells assessed as cellular growth at 10 uM after 48 hrs by SRB assay
# In short: (§1)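 NCI-60 panel lines grown in RPMI 1640 with 5% FBS and 2 mM L-glutamine. Plated at 5000–40,000 cells/well and preincubated 24 h at 37 °C, 5% CO₂, with time-zero plates fixed in TCA. Compounds, dissolved in DMSO and diluted in medium, were applied for 48 h. Cells were TCA-fixed (10% final for adherent, 16% for suspension) and stained with 0.4% SRB in 1% acetic acid. Dye was solubilised in 10 mM Tris base and read at 515 nm; growth was expressed as a percentage of untreated control.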
# [2] = test system: SF-295; assay: Cytotoxicity against human SF295 cells assessed as cellular growth at 10 uM after 48 hrs by SRB assay; in short: as §1
# [3] = test system: NCI-H23; assay: Cytotoxicity against human NCI-H23 cells assessed as cellular growth at 10 uM after 48 hrs by SRB assay; in short: as §1
# [4] = test system: NCI-H322M; assay: Cytotoxicity against human NCI-H322M cells assessed as cellular growth at 10 uM after 48 hrs by SRB assay; in short: as §1
# [5] = test system: CCRF-CEM; assay: Cytotoxicity against human CCRF-CEM cells assessed as cellular growth at 10 uM after 48 hrs by SRB assay
# In short: (§2)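 NCI60 single-dose screen of cells in RPMI 1640 with 5% FBS and 2 mM L-glutamine, preincubated 24 h at 37 °C, 5% CO₂. Cells were then exposed 48 h to compound added from DMSO stock. TCA-fixed, stained with 0.4% SRB in 1% acetic acid, dye solubilised in 10 mM Tris base and read at 515 nm. Growth is given as percent of untreated control.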
# [6] = test system: K562; assay: Cytotoxicity against human K562 cells assessed as cellular growth at 10 uM after 48 hrs by SRB assay; in short: as §2
# [7] = test system: HOP-62; assay: Cytotoxicity against human HOP62 cells assessed as cellular growth at 10 uM after 48 hrs by SRB assay; in short: as §2
# [8] = test system: EKVX; assay: Cytotoxicity against human EKVX cells assessed as cellular growth at 10 uM after 48 hrs by SRB assay; in short: as §2
# [9] = test system: UACC-62; assay: Cytotoxicity against human UACC62 cells assessed as cellular growth at 10 uM after 48 hrs by SRB assay; in short: as §1
# [10] = test system: ACHN; assay: Cytotoxicity against human ACHN cells assessed as cellular growth at 10 uM after 48 hrs by SRB assay; in short: as §2
# [11] = test system: UO-31; assay: Cytotoxicity against human UO31 cells assessed as cellular growth at 10 uM after 48 hrs by SRB assay; in short: as §1
# [12] = test system: BT-549; assay: Cytotoxicity against human BT549 cells assessed as cellular growth at 10 uM after 48 hrs by SRB assay; in short: as §2
# [13] = test system: HOP-92; assay: Antitumor activity against human HOP92 cells after 48 hrs by SRB assay; details: HOP-92, 48 h
# In short: (§3)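 NCI60 panel in RPMI 1640 with 5% FBS and 2 mM L-glutamine. Cells were plated at 5000–40,000/well by doubling time, held 24 h, then time-zero plates were TCA-fixed. Five concentrations (10-fold or half-log dilutions of DMSO stocks) were applied for 48 h at 37 °C, 5% CO2. Cells were fixed with cold TCA (10% final adherent, 16% suspension) and stained with 0.4% SRB. Bound dye was dissolved in 10 mM Tris and read at 515 nm. GI50, TGI and LC50 were calculated per line.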
# [14] = test system: SNB-75; assay: Antitumor activity against human SNB75 cells after 48 hrs by SRB assay; details: SNB-75, 48 h
# In short: (§4)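 NCI60 panel cells grown in RPMI 1640 with 5% FBS and 2 mM L-glutamine, plated at 5000–40,000 cells/well and preincubated 24 h at 37 °C, 5% CO₂. Compound was added from DMSO at five concentrations, 10-fold or 1/2 log dilutions, then incubated 48 h.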
# [15] = test system: MDA-MB-231; assay: Antitumor activity against human MDA-MB-231 cells after 48 hrs by SRB assay; details: MDA-MB-231, 48 h; in short: as §3
# [16] = Antitumor activity against human Hs 578T cells after 48 hrs by SRB assay; in short: as §3
# [17] = test system: BT-549; assay: Antitumor activity against human BT549 cells after 48 hrs by SRB assay; details: BT-549, 48 h
# In short: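 NCI60 screen: cells grown in RPMI 1640 with 5% FBS and 2 mM L-glutamine, plated at 5000–40,000 cells/well by doubling time, preincubated 24 h at 37 °C with 5% CO2. Compounds were diluted from DMSO stocks and given for 48 h, at five concentrations for dose response. A time-zero plate was TCA-fixed. Cells were TCA-fixed, stained with 0.4% SRB and read at 515 nm, with growth expressed relative to untreated controls.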
# [18] = test system: UO-31; assay: Antitumor activity against human UO31 cells after 48 hrs by SRB assay; details: UO-31, 48 h; in short: as §4
# [19] = test system: SK-OV-3; assay: Antitumor activity against human SKOV3 cells after 48 hrs by SRB assay; details: SK-OV-3, 48 h; in short: as §4
# [20] = test system: OVCAR-5; assay: Antitumor activity against human OVCAR5 cells after 48 hrs by SRB assay; details: OVCAR-5, 48 h; in short: as §3
# [21] = test system: UACC-257; assay: Antitumor activity against human UACC257 cells after 48 hrs by SRB assay; details: UACC-257, 48 h; in short: as §4
# [22] = test system: SW-620; assay: Antitumor activity against human SW620 cells after 48 hrs by SRB assay; details: SW-620, 48 h; in short: as §4
# [23] = test system: A549; assay: Antitumor activity against human A549 cells after 48 hrs by SRB assay; details: A549, 48 h; in short: as §3
# [24] = read-out: LC50 (the source's name)
# [25] = read-out: pLC50 (the source's name) (converted)
compound,measurement,setting,value
COc1ccc(/C(=C2/O[C@@H]([C@H]3COC(C)(C)O3)[C@H]3OC(C)(C)O[C@@H]23)c2cc(OC)c(OC)c(OC)c2)cc1O,Activity,[1],30.63%
same,Activity,[2],85.23%
same,Activity,[3],72.29%
same,Activity,[4],34.81%
same,Activity,[5],47.94%
same,Activity,[6],24.28%
same,Activity,[7],48.49%
same,Activity,[8],90.16%
same,Activity,[9],93.16%
same,Activity,[10],44.73%
same,Activity,[11],49.1%
same,Activity,[12],57.66%
same,GI50,[13],5.45 µM
same,TGI,[13],31.8 µM
same,CC50,[13]; [24],> 100 µM
same,GI50,[14],1.8 µM
same,TGI,[14],6.31 µM
same,CC50,[14]; [24],53.5 µM
same,GI50,[15],4.58 µM
same,TGI,[15],30.7 µM
same,CC50,[15]; [24],> 100 µM
same,GI50,[16],2.83 µM
same,TGI,[16],7.88 µM
same,CC50,[16]; [24],> 100 µM
same,GI50,[17]; read-out: GI50,5.39 µM
same,CC50,[17]; [24],> 100 µM
same,TGI,[17]; read-out: TGI,> 100 µM
same,GI50,[17]; read-out: pGI50 (converted),5.37 µM
same,CC50,[17]; [25],> 100 µM
same,TGI,[17]; read-out: pTGI (converted),> 100 µM
same,GI50,[18]; read-out: GI50,7.53 µM
same,CC50,[18]; [24],> 100 µM
same,TGI,[18]; read-out: TGI,77.8 µM
same,GI50,[18]; read-out: pGI50 (converted),7.59 µM
same,CC50,[18]; [25],> 100 µM
same,TGI,[18]; read-out: pTGI (converted),77.6 µM
same,GI50,[19]; read-out: GI50,4.11 µM
same,CC50,[19]; [24],> 100 µM
same,TGI,[19]; read-out: TGI,3.85 µM
same,GI50,[19]; read-out: pGI50 (converted),4.68 µM
same,CC50,[19]; [25],> 100 µM
same,TGI,[19]; read-out: pTGI (converted),18.6 µM
same,GI50,[20]; read-out: GI50,> 1 µM
same,CC50,[20]; [24],> 100 µM
same,TGI,[20]; read-out: TGI,> 100 µM
same,GI50,[20]; read-out: pGI50 (converted),100 µM
same,CC50,[20]; [25],> 100 µM
same,TGI,[20]; read-out: pTGI (converted),> 100 µM
same,GI50,[21]; read-out: GI50,> 1 µM
same,CC50,[21]; [24],> 100 µM
same,TGI,[21]; read-out: TGI,> 100 µM
same,GI50,[21]; read-out: pGI50 (converted),100 µM
same,CC50,[21]; [25],> 100 µM
same,TGI,[21]; read-out: pTGI (converted),> 100 µM
same,GI50,[22]; read-out: GI50,4.05 µM
same,CC50,[22]; [24],> 100 µM
same,TGI,[22]; read-out: TGI,> 100 µM
same,GI50,[22]; read-out: pGI50 (converted),4.07 µM
same,CC50,[22]; [25],> 100 µM
same,TGI,[22]; read-out: pTGI,> 100 µM
same,GI50,[23]; read-out: GI50,2.32 µM
same,CC50,[23]; [24],> 100 µM
same,TGI,[23]; read-out: TGI,> 100 µM
same,GI50,[23]; read-out: pGI50 (converted),23.4 µM
same,CC50,[23]; [25],> 100 µM
same,TGI,[23]; read-out: pTGI (converted),> 100 µM
